Data taken from ChEMBL document CHEMBL1142019, “Design and synthesis of novel 9-substituted-7-aryl-3,4,5,6-tetrahydro-2H-pyrido[4,3-b]- and [2,3-b]-1,5-oxazocin-6-ones as NK(1) antagonists” (2005).

Experiments:
[1] = Effective bladder capacity increasing effect of compound (0.3 mg/kg i.v.) expressed as the ratio of increase in effective bladder capacity compared to saline treated animals in vivo; assay type: functional, Cavia porcellus; conditions: in the assay text read “compared with the predrug values” for “compared to saline treated animals”
How it was run: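 Spinalized guinea pigs given test agent iv at 0.3 mg/kg. Effective bladder capacity was the volume of saline injected into the bladder. The result is the ratio of the increase in effective bladder capacity relative to each animal's predrug value.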

[2] = target: Substance-P receptor (Cavia porcellus) (UniProt P30547); assay: Antagonist activity against tachykinin receptor 1 activity in guinea pig ileum in vitro; assay type: functional, tissue-based
Chain of Substance-P receptor (Cavia porcellus) (P30547 whole entry): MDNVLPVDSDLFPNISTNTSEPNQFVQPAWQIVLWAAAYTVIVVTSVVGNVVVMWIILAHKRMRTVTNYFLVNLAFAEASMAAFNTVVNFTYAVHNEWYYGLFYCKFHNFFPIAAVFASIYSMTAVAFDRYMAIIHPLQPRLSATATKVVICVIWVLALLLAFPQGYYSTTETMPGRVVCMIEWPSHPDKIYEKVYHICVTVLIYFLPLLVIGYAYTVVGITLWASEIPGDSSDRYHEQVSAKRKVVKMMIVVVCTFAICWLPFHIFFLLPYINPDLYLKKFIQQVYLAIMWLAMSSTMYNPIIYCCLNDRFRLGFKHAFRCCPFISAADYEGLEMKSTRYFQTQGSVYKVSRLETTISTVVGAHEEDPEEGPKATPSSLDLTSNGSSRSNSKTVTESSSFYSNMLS
How it was run: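 Isolated guinea pig ileum preparation; NK1 antagonism expressed as a K_B value.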

Rattus norvegicus = species on record: Rattus norvegicus; assay: Metabolic stability expressed as the remaining ratio of compound in rat microsomes after incubation in a shaking water bath for 1 hour; assay type: functional
How it was run: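 Compound incubated with rat microsomes for 60 min at 37 °C in a shaking water bath. Stability is reported as the remaining ratio, the percentage of parent compound left.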

| Kb [2] | SMILES | Effect [1] | Remaining ratio (Rattus norvegicus) |
| --- | --- | --- | --- |
|  | Cc1ccc(-c2c3n(c(=O)c4ncccc24)CC[C@@H](C)CN(Cc2cc(C(F)(F)F)cc(C(F)(F)F)c2)C3=O)cc1 | 12% |  |
| 2.63 nM | O=C1c2c(cc(N3CCOCC3)nc2-c2ccccc2)OCCCN1Cc1cc(C(F)(F)F)cc(C(F)(F)F)c1 |  | 100% |
| 13.8 nM | O=C1c2c(-c3ccccc3)cc(N3CCCC3)nc2OCCCN1Cc1cc(C(F)(F)F)cc(C(F)(F)F)c1 |  | 71% |
|  | Cc1ccccc1-c1nc(N2CCC(N3CCCC3)CC2)cc2c1C(=O)N(Cc1cc(C(F)(F)F)cc(C(F)(F)F)c1)CCCO2 | 3.97% | 100% |
| 0.224 nM | O=C1c2c(-c3ccccc3)cc(N3CCC(N4CCCC4)CC3)nc2OCCCN1Cc1cc(C(F)(F)F)cc(C(F)(F)F)c1 |  | 86% |
| 13.2 nM | O=C1c2c(-c3ccccc3)cc(N3CCCCC3)nc2OCCCN1Cc1cc(C(F)(F)F)cc(C(F)(F)F)c1 |  | 70% |
| 151 nM | CN(Cc1cc(C(F)(F)F)cc(C(F)(F)F)c1)C(=O)c1cccnc1-c1ccccc1 |  | 70% |
| 0.207 nM | O=C1c2c(-c3ccccc3Cl)cc(N3CCC(N4CCCC4)CC3)nc2OCCCN1Cc1cc(C(F)(F)F)cc(C(F)(F)F)c1 |  | 89% |
| 2.34 nM | O=C1c2c(-c3ccccc3)cc(N3CCC(N4CCCCC4)CC3)nc2OCCCN1Cc1cc(C(F)(F)F)cc(C(F)(F)F)c1 |  | 100% |
| 69.2 nM | O=C1c2c(ccnc2-c2ccccc2)OCCCN1Cc1cc(C(F)(F)F)cc(C(F)(F)F)c1 |  | 100% |
| 2.57 nM | O=C1c2c(-c3ccccc3)cc(N3CCOCC3)nc2OCCCN1Cc1cc(C(F)(F)F)cc(C(F)(F)F)c1 |  | 100% |
| 0.382 nM | O=C1c2c(-c3ccccc3F)cc(N3CCC(N4CCCC4)CC3)nc2OCCCN1Cc1cc(C(F)(F)F)cc(C(F)(F)F)c1 |  | 100% |
| 26.3 nM | COc1cc(N2CCOCC2)nc(-c2ccccc2)c1C(=O)N(C)Cc1cc(C(F)(F)F)cc(C(F)(F)F)c1 |  | 100% |
| 1.16 nM | CN1CCN(c2cc(-c3ccccc3)c3c(n2)OCCCN(Cc2cc(C(F)(F)F)cc(C(F)(F)F)c2)C3=O)CC1 |  | 100% |
| 0.21 nM | Cc1ccccc1-c1cc(N2CCC(N3CCCC3)CC2)nc2c1C(=O)N(Cc1cc(C(F)(F)F)cc(C(F)(F)F)c1)CCCO2 | 24.2% | 100% |
| 129 nM | CN(Cc1cc(C(F)(F)F)cc(C(F)(F)F)c1)C(=O)c1ccc(N2CCOCC2)nc1-c1ccccc1 |  | 100% |
| 25.7 nM | FC(F)(F)c1cc(COc2cccnc2-c2ccccc2)cc(C(F)(F)F)c1 |  | 9% |
